From ChEMBL document CHEMBL2396554, “Synthesis and biological evaluation of metabolites of 2-n-butyl-9-methyl-8-[1,2,3]triazol-2-yl-9H-purin-6-ylamine (ST1535), a potent antagonist of the A2A adenosine receptor for the treatment of Parkinson's disease” (J Med Chem, 2013) come the findings set out here.

Each structure is given as a SMILES string. pIC50, pKi: −log10 of the molar value. Active and inactive are the calls of the source. No cut-off for these calls is given here.

Test [1] concerns the target T1, Adenosine receptor A2a (Homo sapiens, UniProt P29274). As to the kind of experiment: Displacement of [3H]ZM241385 from human recombinant adenosine A2A receptor expressed in HEK293 cells after 1 hr by competitive binding assay. It is filed as cell-based. A digest of the protocol:
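HEK293 membranes expressing human A2A receptor pretreated with 2 IU/mL adenosine deaminase, 30 min at 37 °C. Competition with [3H]ZM241385 at its Kd (2 nM) using 5–10 µg protein and test compound 0.01–10,000 nM, 1 h at 4 °C in 50 mM Tris-HCl pH 7.4, 10 mM MgCl2. Nonspecific binding with 10 µM unlabeled ZM241385. Ki via Cheng–Prusoff; four experiments in triplicate.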
On the technique in general: Displacement assays read how much labelled ligand stays bound in the presence of the test substance.

A further test addresses T2, Adenosine receptor A1 (Homo sapiens, UniProt P30542).
T2 sequence (P30542 whole entry): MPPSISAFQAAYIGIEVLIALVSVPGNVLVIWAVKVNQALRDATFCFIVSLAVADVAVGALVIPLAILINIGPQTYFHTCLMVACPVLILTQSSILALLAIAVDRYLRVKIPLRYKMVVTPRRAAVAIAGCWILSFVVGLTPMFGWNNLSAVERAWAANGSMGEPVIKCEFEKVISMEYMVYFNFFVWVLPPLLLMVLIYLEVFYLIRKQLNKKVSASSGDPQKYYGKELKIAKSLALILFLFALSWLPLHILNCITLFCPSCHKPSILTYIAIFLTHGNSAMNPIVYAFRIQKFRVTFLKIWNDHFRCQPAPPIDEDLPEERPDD
As to the kind of experiment: Displacement of [3H]DPCPX from human recombinant adenosine A1 receptor expressed in CHO-K1 cells after 60 mins. The format is cell-based.

Test [2] addresses T1, Adenosine receptor A2a. Put plainly: Inhibition of human recombinant adenosine A2A receptor expressed in HEK293 cells at 10 uM. The format is cell-based.
Test [3] has as its target T3, Adenosine receptor A3 (Homo sapiens) (UniProt P0DMS8).
T3 sequence (whole entry): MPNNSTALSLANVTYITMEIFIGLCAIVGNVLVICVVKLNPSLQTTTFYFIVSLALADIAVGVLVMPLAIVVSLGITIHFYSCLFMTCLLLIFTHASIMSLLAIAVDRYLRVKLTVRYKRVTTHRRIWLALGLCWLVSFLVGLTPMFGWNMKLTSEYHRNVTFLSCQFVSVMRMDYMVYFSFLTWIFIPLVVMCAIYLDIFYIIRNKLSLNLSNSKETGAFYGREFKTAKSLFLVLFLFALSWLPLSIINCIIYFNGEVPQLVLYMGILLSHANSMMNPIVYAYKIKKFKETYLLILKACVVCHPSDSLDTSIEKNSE
Put plainly: Inhibition of human adenosine A3 receptor at 10 uM.

Test [4] concerns the target T3, Adenosine receptor A3 (Homo sapiens). Put plainly: Binding affinity to human adenosine A3 receptor.
The target in test [5] is T4, Adenosine receptor A1 (Homo sapiens) (UniProt P30542).
T4 sequence (whole entry): T2 sequence (P30542 whole entry)
Put plainly: Inhibition of human recombinant adenosine A1 receptor expressed in CHO-K1 cells at 10 uM. It is filed as cell-based.

The subject of test [6] is Mus musculus. As to the kind of experiment: Induction of limbic movement in CD1 mouse at 20 to 200 mg/kg, po after 60 to 240 mins by Irwin test. The format is functional, organism-based. The conditions noted are these: Limbic system. In outline:
(§1)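 Irwin test in CD-1 mice, 5–6 weeks old, 4 per group. Compounds suspended in 0.1% Tween 80 in 0.5% CMC and given orally at 20, 100 and 200 mg/kg in 10 mL/kg. Behaviour recorded by camera at 60 and 240 min after dosing; stereotypies scored: sniffing (limbic), licking and biting (striatal).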

Test [7] deals with Mus musculus. Put plainly: Induction of striatal movement in CD1 mouse at 20 to 200 mg/kg, po after 60 to 240 mins by Irwin test. The format is functional, organism-based. In outline:
as §1

Test [8] has as its target T1, Adenosine receptor A2a. Put plainly: Antagonist activity at human adenosine A2A receptor expressed in HEK293 cells assessed as inhibition of NECA-induced cAMP accumulation incubated for 10 mins prior to NECA addition. It is filed as functional, cell-based. In outline:
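HEK-293 cells stably expressing human A2A, plated 48 h ahead. They were pretreated 10 min at 37 °C with 0.5 mM Ro20-1724 and 2 IU/mL adenosine deaminase, then compound (10^-4 to 10^-10 M) for 10 min at 37 °C, then 100 nM NECA for 20 min. cAMP was extracted and measured by enzyme immunoassay. IC50 came from nonlinear regression of four independent experiments.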
(In general: cAMP levels reflect the balance of adenylyl cyclase and phosphodiesterase activity.)

T1 sequence (P29274 whole entry): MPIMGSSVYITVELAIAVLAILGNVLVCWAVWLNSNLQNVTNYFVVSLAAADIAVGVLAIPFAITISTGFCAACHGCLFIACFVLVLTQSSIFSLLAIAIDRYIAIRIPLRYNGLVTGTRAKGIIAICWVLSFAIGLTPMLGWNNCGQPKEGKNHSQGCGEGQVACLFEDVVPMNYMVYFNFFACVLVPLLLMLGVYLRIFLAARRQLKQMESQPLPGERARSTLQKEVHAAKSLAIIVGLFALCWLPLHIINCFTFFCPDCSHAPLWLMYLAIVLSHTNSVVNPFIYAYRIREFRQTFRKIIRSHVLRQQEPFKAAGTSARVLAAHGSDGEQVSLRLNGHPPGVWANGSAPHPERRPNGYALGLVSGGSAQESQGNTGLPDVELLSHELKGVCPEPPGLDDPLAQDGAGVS

Regarding `CCC(O)Cc1nc(N)c2nc(-n3nccn3)n(C)c2n1` (configuration not stated), the pKi at Adenosine receptor A2a [1] is 7.19.

For the molecule `C[C@H](O)CCc1nc(N)c2nc(-n3nccn3)n(C)c2n1`, at Adenosine receptor A1, the pKi was 7.28.

Take `C[C@@H](O)CCc1nc(N)c2nc(-n3nccn3)n(C)c2n1`: the pKi is 7.47 on Adenosine receptor A1 and 8.12 on Adenosine receptor A2a [1].

On to `Cn1c(-n2nccn2)nc2c(N)nc(CCCCO)nc21`, for which the inhibition entry (on Adenosine receptor A2a [2]; in test [5]) was “Active” throughout. Also, in test [3], the inhibition is 47%. For the same molecule, in test [4], the result was inactive. The pKi at Adenosine receptor A1 is 6.82.

Consider `CC(=O)CCc1nc(N)c2nc(-n3nccn3)n(C)c2n1`, for which the inhibition entry (on Adenosine receptor A2a [2]; in test [5]) was “Active” each time. For the same molecule, the inhibition in test [3] stood at 56%. For the same molecule, the outcome in the test with Mus musculus [6] and in the test with Mus musculus [7] was Active. For the same molecule, the outcome in test [4] was inactive.

For `CCCC(O)c1nc(N)c2nc(-n3nccn3)n(C)c2n1` (racemic), the inhibition result (on Adenosine receptor A2a [2]; in test [5]) was “Active” in each case. Also, the inhibition in test [3] is 55%. Moreover, the outcome in the test with Mus musculus [6] and with Mus musculus [7] was Active. The outcome in test [4] was inactive. Further, the pKi at Adenosine receptor A1 was 6.80.

For the molecule `CC(O)CCc1nc(N)c2nc(-n3nccn3)n(C)c2n1` (racemic), the inhibition result (at Adenosine receptor A2a [2]; in test [5]) was “Active” each time. The molecule also had an inhibition in [3] of 61%. Besides, the result in the test with Mus musculus [6] and in the test with Mus musculus [7] was Active. Further, the outcome in test [4] was inactive. Also, the figures for the pKi at Adenosine receptor A1 and at Adenosine receptor A2a [1] were 7.47 and 8.08, respectively.

`CCCCc1nc(N)c2nc(-n3nccn3)n(C)c2n1` [ST1535]: the pIC50 on Adenosine receptor A2a [8] is 6.37. Also, the pKi on Adenosine receptor A1 was 7.00.

The pKi is the Ki on a negative log10 scale, so that one unit is a factor of ten. By inhibition is commonly meant the drop in the measured response relative to a control, in per cent. A word on the pIC50: it is the IC50 on a negative log10 scale, so that one unit is a factor of ten.
